# An excerpt weighted towards active compounds, which were near 2.9% of everything screened.
# MEKK2wt PB1 HTS: raises or lowers MEK5 binding to wildtype human MEKK2 PB1 domain; Q9Y2U5; bead flow cytometry, Alexa488-MEK5 binding to MEKK2 WT; actives lie on both sides; binding response (% of control), % at 10 µM; 290,000 compounds, 1.1% hits; in the data active = binding response below about 67% or above about 130%
# MEKK2 mut-MEK5: signal of MEK5 binding to mutant human MEKK2 PB1 domain. bead flow cytometry, Alexa488-MEK5 binding to MEKK2 mutant. 290,000 compounds, 0.35% hits. percent response, % at 10 µM; in the data active = percent response above about 24%, passing the limit was not always enough
# Apaf-1 inh: blocks human Apaf-1 apoptosome activity. O14727. reconstituted apoptosome caspase-3 activity, DEVD-Rh110 fluorescence. inhibition, % at 20 µM. 330,000 compounds, 0.71% hits. AID 489030; active = inhibition of at least 40% at 20 µM;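 also: plate controls were DMSO wells for no effect and DEVD-CHO caspase inhibitor wells for full effect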
# Target sequence (O14727 whole entry, looked up): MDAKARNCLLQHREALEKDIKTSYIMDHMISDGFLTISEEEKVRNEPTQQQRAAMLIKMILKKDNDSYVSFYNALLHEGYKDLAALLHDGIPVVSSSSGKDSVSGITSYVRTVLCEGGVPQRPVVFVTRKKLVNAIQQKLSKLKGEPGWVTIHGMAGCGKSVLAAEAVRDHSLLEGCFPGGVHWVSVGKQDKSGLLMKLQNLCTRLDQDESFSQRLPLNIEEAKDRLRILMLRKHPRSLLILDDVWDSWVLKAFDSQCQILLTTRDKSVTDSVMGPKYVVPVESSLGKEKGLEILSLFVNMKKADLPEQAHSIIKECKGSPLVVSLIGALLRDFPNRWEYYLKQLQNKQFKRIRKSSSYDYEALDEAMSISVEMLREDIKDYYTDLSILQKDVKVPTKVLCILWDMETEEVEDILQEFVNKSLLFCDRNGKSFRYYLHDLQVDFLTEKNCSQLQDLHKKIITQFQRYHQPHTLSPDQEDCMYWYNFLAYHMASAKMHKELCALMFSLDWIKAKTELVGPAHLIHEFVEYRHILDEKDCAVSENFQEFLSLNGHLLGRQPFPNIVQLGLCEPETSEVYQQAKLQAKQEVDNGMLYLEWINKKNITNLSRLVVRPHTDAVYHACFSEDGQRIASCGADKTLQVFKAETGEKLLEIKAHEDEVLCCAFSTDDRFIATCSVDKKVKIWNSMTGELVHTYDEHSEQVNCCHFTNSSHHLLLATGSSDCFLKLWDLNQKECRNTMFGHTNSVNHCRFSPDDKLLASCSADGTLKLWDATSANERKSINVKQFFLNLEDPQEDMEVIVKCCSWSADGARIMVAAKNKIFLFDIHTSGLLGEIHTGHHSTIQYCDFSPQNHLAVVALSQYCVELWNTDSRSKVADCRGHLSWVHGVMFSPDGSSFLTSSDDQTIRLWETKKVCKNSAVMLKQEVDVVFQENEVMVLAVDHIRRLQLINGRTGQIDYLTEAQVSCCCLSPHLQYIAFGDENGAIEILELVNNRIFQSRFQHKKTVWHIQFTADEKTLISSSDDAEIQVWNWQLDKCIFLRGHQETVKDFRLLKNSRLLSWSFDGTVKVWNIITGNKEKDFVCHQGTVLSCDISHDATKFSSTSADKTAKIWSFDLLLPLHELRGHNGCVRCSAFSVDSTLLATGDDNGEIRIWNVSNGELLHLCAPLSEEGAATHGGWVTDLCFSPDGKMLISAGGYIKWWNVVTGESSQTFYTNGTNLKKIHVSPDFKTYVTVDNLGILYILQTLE
#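 Material: cell-free apoptosome with Apaf-1, procaspase-3 and caspase-9; Buffer or medium: Hepes pH 7.5 with detergent and BSA; Reagent: cytochrome c trigger plus (Z-DEVD)2-Rh110 caspase-3 substrate; Times: compound with Apaf-1, dATP, procaspase-3 30 min, then 50 min reaction, room temperature; Technique: Rh110 fluorescence intensity.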
# UBC13 polyUb: inhibitors of human UBC13 polyubiquitin chain formation. P61088. TR-FRET. inhibition, % at 20 µM. 330,000 compounds, 0.47% hits. AID 485273; in the data active = inhibition above about 45%, passing the limit was not always enough
# MEKK3 PB1 HTS: MEKK3-MEK5 PB1 interaction, increase or decrease; Q99759; bead-based flow cytometry, Alexa488-MEK5 binding to MEKK3; actives lie on both sides; 0 = blocked by unlabeled MEK5, 100 = vehicle; binding response (% of control), % at 10 µM; 290,000 compounds, 1.4% hits;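 active = binding response more than 3 SD above or below the average of its plate-row segment, actives on both sides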;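 also: Alexa488 bead fluorescence after subtracting the streptavidin-only scavenger bead signal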
# MEKK2wt confirm: raises or lowers MEK5 binding to wildtype human MEKK2, retest. shares compounds with MEKK3 PB1 HTS. bead flow cytometry, Alexa488-MEK5 binding to MEKK2 WT; actives lie on both sides. binding response (% of control), % at 10 µM. 5,900 compounds, 2.4% hits. AID 1892; in the data active = binding response below about 16% or above about 210%; inactive = in between
# MEKK2mut-MEK5: signal of MEK5 binding to mutant human MEKK2, retest. shares compounds with MEKK3 PB1 HTS. percent response, % at 10 µM. bead flow cytometry, Alexa488-MEK5 binding to MEKK2 mutant. 5,900 compounds, 2% hits; in the data active = percent response mostly above about 71%, no sharp cut-off; inactive = mostly below about 38%;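 also: higher means compound restores mutant binding toward wildtype level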
# MEKK3 confirm: confirmation of inhibitors of MEK5 binding to human MEKK3; bead flow cytometry, Alexa488-MEK5 binding to MEKK3; active compounds read low; shares compounds with MEKK3 PB1 HTS; binding response (% of control), % at 10 µM; 5,900 compounds, 1.8% hits;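 active = binding response below 72% of control, or above a set upper limit, though filed actives all read lower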;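 also: 100% = DMSO only wells and 0% = binding blocked by excess unlabeled MEK5; lower values mean stronger disruption of MEK5 binding to MEKK3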
# Active calls of the source: *; · = not tested or not shown; [ ] = remark or other dose.
SMILES,MEKK2wt PB1 HTS,MEKK2 mut-MEK5,Apaf-1 inh,UBC13 polyUb,MEKK3 PB1 HTS,MEKK2wt confirm,MEKK2mut-MEK5,MEKK3 confirm
CCc1ccc(CNC(=O)CCCC(=O)n2nc(C)c3ccccc32)cc1,96,-10,23,0,95,·,·,·
CN1/C(=C\C=O)C(C)(C)c2ccccc21,95,-2,-8,-16,93,·,·,·
Cc1ccc(S(=O)(=O)N2CCCC2CNC(=O)C(=O)NCCN2CCOCC2)cc1 (stereo not given),·,·,5,0,·,·,·,·
CCOCCCNC(=O)c1c[nH]c2ccc(OCC)cc2c1=O,107,3,-2,7,101,·,·,·
COc1ccc(C(CCNCc2ccc(N(C)C)cc2)c2ccccc2)cc1 (stereo not given),159*,22,15,17,109,137,11,98
O=C(NCCCN1CCCCCC1)c1ccc2c(Cl)c3c(nc2c1)CCCC3,160*,-1,26,29,107,172,47,105
O=C(c1cccc(C(F)(F)F)c1)N(c1ccccn1)C1CCCCC1,83,-11,1,7,94,·,·,·
C=CCOc1ccccc1C1C2=C(CC(C)(C)CC2=O)Nc2c1c(=O)n(C)c(=O)n2C (stereo not given),·,·,2,5,·,·,·,·
Cc1ccc(C)c(OCCC(=O)Nc2cccc(S(=O)(=O)N3CCCCC3)c2)c1,·,·,12,-7,·,·,·,·
CC[C@H](C)[C@@H](CNC)NC[C@@H](Cc1ccc(O)cc1)NCC(C)(C)C,113,-4,-5,3,104,·,·,·
O=C(NCc1nc(-c2ccccc2)no1)c1cccs1,-4.0*[inhibitor],-39,-3,2,0.0*[inhibitor],95,0,99
O=C(CCS(=O)(=O)c1cc2c(cc1Cl)NC(=O)CO2)NCc1ccc(F)cc1,106,3,4,4,104,·,·,·
O=C(c1nn(-c2ccccc2)c(=O)c2ccccc12)N1CCN(c2ccccn2)CC1,78,-5,-3,-8,66*[inhibitor],102,1,99
O=C(C[n+]1ccc(Cc2ccccc2)cc1)Nc1ccccc1,125,64*,-3,8,86,111,3,98
COC(=O)c1sccc1NC(=O)c1ccc(C)o1,-1.0*[inhibitor],-21,20,3,0.0*[inhibitor],92,-2,99
CCCOc1ccc(/C=N\NC(=O)CCc2n[nH]c(=O)[nH]c2=O)cc1OC,98,-2,4,-11,101,·,·,·
COc1ccc(-c2csc(NC(=O)C3CCCCN3S(=O)(=O)c3ccccc3)n2)cc1 (stereo not given),90,-6,19,-11,80*[inhibitor],95,-5,95
CCS(=O)(=O)c1ccc(N=Nc2ccc(O)c3ncccc23)c(OC)c1,108,0,17,-53,131*,99,1,99
Cc1ccc(NC(=O)COC(=O)c2ccc(CN3CCCC3=O)cc2)c(Cl)c1,·,·,3,3,·,·,·,·
CC(=O)Nc1cc[n+](C(C)C(=O)c2ccc(Cl)cc2)cc1 (stereo not given),54,-14,-7,-2,41*[inhibitor],103,0,100
O=[N+]([O-])c1ccc(Sc2nnnn2-c2ccccc2)c(Cl)c1,97,0,1,-10,100,·,·,·
COc1cccc(CNC(=O)CSc2nc(=O)n(Cc3ccncc3)c3c2CCC3)c1,·,·,0,1,·,·,·,·
O=C(CSc1ccc(-c2ccccn2)nn1)c1ccc(F)cc1,107,-1,-7,13,117,·,·,·
CC(=O)Nc1ccc(S(=O)(=O)Nc2cccc(NC(=O)c3ccco3)c2)cc1,62,-25,-4,2,45*[inhibitor],100,6,101
Cc1ccc(NC(=O)CCc2nnc3ccc(N4CCC5(CC4)OCCO5)nn23)cc1F,101,1,-6,-7,102,·,·,·
SMILES,MEKK2wt PB1 HTS,MEKK2 mut-MEK5,Apaf-1 inh,UBC13 polyUb,MEKK3 PB1 HTS,MEKK2wt confirm,MEKK2mut-MEK5,MEKK3 confirm
COc1cccc(CNCCc2c[nH]c3ccccc23)c1OCc1ccc(F)cc1,165*,39*,11,36,111,131,22,101
O=C(c1ccc(Cl)cc1)C1CCCN(Cc2cnn(-c3ccccc3)c2)C1 (stereo not given),148*,36,-6,6,100,126,14,105
CC(=O)c1c(C)[nH]c(C(=O)N(C)C(c2ccccc2)c2ccccc2)c1C,108,-2,9,7,115,·,·,·
N#Cc1c(-c2ccc3c(c2)OCO3)csc1N,116,6,9,3,123*,105,4,105
O=C(CSc1ccccc1C(=O)NCc1ccccc1)NC1CCCCCCC1,101,0,10,8,131*,101,-5,102
Cc1ccc(NC(=O)CSc2ncc(S(=O)(=O)c3ccccc3)c(=O)[nH]2)cc1C,101,2,-29,-6,100,·,·,·
COc1ccc(N2CCN(C(=O)CSc3nnc4c(C)cc5ccc(C)c(C)c5n34)CC2)cc1,51,-21,7,-18,36*[inhibitor],98,-2,96
COc1cc2c(cc1NC(=O)Nc1ccc(C)cc1)oc1ccccc12,141*,24*,16,-1,113,132,-1,95
O=C(Cn1cnc2ccccc21)N/N=C/c1cccs1,100,2,0,-7,129*,105,-2,103
Cn1c(N)c(C(=O)Nc2c(Cl)cccc2Cl)sc1=S,101,-5,-12,-8,96,·,·,·
CCOC(=O)CCC(NC(=O)CCCCC(=O)NC(CCC(=O)OCC)C(=O)OCC)C(=O)OCC (stereo not given),107,1,3,-10,130*,106,0,103
COc1ccc(CC(=O)NCc2ccccc2)cc1S(=O)(=O)N1CCOCC1,106,3,5,-4,106,·,·,·
Nc1ccccc1C(=O)N1O[C@@H]2C=C[C@H]1CC2,·,·,3,·,·,·,·,·
COc1cc(/C=C/c2ccc3cccc(OC)c3n2)c(O)c([N+](=O)[O-])c1,55*[inhibitor],-15,0,-39,50*[inhibitor],94,-7,92
COc1ccc(C(=O)N[C@H](C(=O)NCCCn2nc(C)cc2C)C(C)C)cc1,·,·,-7,12,·,·,·,·
O=c1c2ccccc2c(C=NC2CCN(Cc3ccccc3)CC2)c(O)n1Cc1ccc2c(c1)OCO2,154*,18,21,-9,101,156,20,96

# Screening results from PubChem BioAssay.
